Data: publication PMC3677213 (Antiviral research, 2013)
pEC50, pIC50: −log10 of the molar value. Read-outs that look alike come from different tables or passages of the source.

Key:
[1] = tested on: WT HIV-1 NL4-3; assay type: cell-based; conditions: MT-4 cells
[2] = tested on: HIV-1 NL4-3 integrase Y143C; assay type: cell-based; conditions: MT-4 cells; IN substitution Y143C
[3] = tested on: HIV-1 NL4-3 integrase N155H; assay type: cell-based; conditions: MT-4 cells; IN substitution N155H
[4] = tested on: HIV-1 NL4-3 integrase E92Q/N155H; assay type: cell-based; conditions: MT-4 cells; IN substitutions E92Q/N155H
[5] = tested on: HIV-1 NL4-3 integrase T66I; assay type: cell-based; conditions: MT-4 cells; IN substitution T66I
[6] = tested on: HIV-1 (Group M) isolate 92RW016, subtype A; test: Antiviral assay in fresh human PBMCs; assay type: cell-based
[7] = tested on: HIV-1 (Group M) isolate 91US004, subtype B; test: Antiviral assay in fresh human PBMCs; assay type: cell-based
[8] = tested on: HIV-1 (Group M) isolate 98IN022, subtype C; test: Antiviral assay in fresh human PBMCs; assay type: cell-based
[9] = tested on: HIV-1 (Group M) isolate 93UG067, subtype D; test: Antiviral assay in fresh human PBMCs; assay type: cell-based
[10] = tested on: HIV-1 (Group M) isolate CMU08, subtype E; test: Antiviral assay in fresh human PBMCs; assay type: cell-based
[11] = tested on: HIV-1 (Group M) isolate 93BR029, subtype F; test: Antiviral assay in fresh human PBMCs; assay type: cell-based
[12] = tested on: HIV-1 (Group M) isolate G3, subtype G; test: Antiviral assay in fresh human PBMCs; assay type: cell-based
[13] = tested on: HIV-1 (Group M) isolate CDC310342, CRF02-AG; test: Antiviral assay in fresh human PBMCs; assay type: cell-based
[14] = tested on: HIV-2 isolate CDC310319; test: Antiviral assay in fresh human PBMCs; assay type: cell-based
Procedure, shortened: (§1)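 Freshly isolated human PBMCs are infected with virus and cultured with test compound. Replication is measured as reverse transcriptase activity in culture supernatants, using a microtiter plate-based RT reaction. EC50 is the concentration giving 50% inhibition, as the mean of three determinations. CC50 is measured in parallel with the tetrazolium dye MTS, and therapeutic index = CC50/EC50.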

[15] = tested on: SIV isolate MAC251; test: Antiviral assay in fresh human PBMCs; assay type: cell-based; conditions: PBMC
Procedure, shortened: as §1

[16] = tested on: HIV-1, HIV-2 and SIV isolates; test: Antiviral assay in PBMCs, all isolates together; assay type: cell-based; conditions: PBMC, read-out: mean EC50 (± SD), all isolates
[17] = Cytotoxicity in human PBMC cultures; assay type: cell-based; conditions: peripheral blood mononuclear cells (PBMCs)
Procedure, shortened: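 Freshly isolated human PBMCs are cultured with test compound. Viability is read out with the tetrazolium-based dye MTS, and CC50 is derived from that read-out.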

[18] = tested on: HIV-1 NL4-3 integrase Q148R; assay type: cell-based; conditions: MT-4 cells; IN substitution Q148R
[19] = In vitro human liver microsome stability; assay type: in vitro ADME
[20] = target: CYP3A4 (Homo sapiens, UniProt P08684); test: Cytochrome P-450 isozyme inhibition assay in human liver microsomes; assay type: in vitro ADME
[21] = target: CYP2D6 (Homo sapiens, UniProt P10635); test: as above; assay type: in vitro ADME
[22] = target: CYP2C8 (Homo sapiens, UniProt P10632); test: as above; assay type: in vitro ADME
[23] = target: CYP2C9 (Homo sapiens, UniProt P11712); test: as above; assay type: in vitro ADME
[24] = target: CYP2C19 (Homo sapiens, UniProt P33261); test: as above; assay type: in vitro ADME
[25] = tested on: CYP isozymes (3A4, 2D6, 2C8, 2C9, 2C19); test: Activation of CYP isozymes; assay type: in vitro ADME; conditions: human liver microsomes; CYP 3A4, 2D6, 2C8, 2C9, 2C19
[26] = tested on: UGT in pooled human liver microsomes (UGT 1A1, 1A4, 1A6, 1A9 and 2B7); test: UGT substrate activity in pooled human liver microsomes; assay type: in vitro ADME
[27] = target: UGT1A1 (Homo sapiens, UniProt P22309); test: UGT substrate activity with cDNA-expressed isozyme; assay type: in vitro ADME; conditions: UGT1A1 (BD Biosciences); HPLC
[28] = target: UGT1A3 (Homo sapiens, UniProt P35503); test: UGT substrate activity with cDNA-expressed isozyme; assay type: in vitro ADME; conditions: UGT1A3 (BD Biosciences); HPLC
[29] = target: UGT1A4 (Homo sapiens, UniProt P22310); test: UGT inhibition study with trifluoperazine as substrate; assay type: in vitro ADME; conditions: human liver microsomes
Procedure, shortened: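 Pooled human liver microsomes (0.2 mg/mL protein) were held with alamethicin (0.024 mg/mg protein) in 100 mM potassium phosphate, pH 7.4, with 5 mM MgCl2 at 0 °C for 15 min. Test compound in DMSO (0 to 300 μM) and trifluoperazine substrate were added, with organic solvent <1.6%. Mixtures were preincubated 3 min at 37 °C, then started with UDPGA (final 4 mM) and run 15 min. Acetonitrile stop, centrifugation, HPLC-UV of supernatant.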

[30] = tested on: UGT isozymes; test: Activation of UGT isozymes in human liver microsomes; assay type: in vitro ADME; conditions: kinetic studies in human liver microsomes
[31] = Human immunodeficiency virus 1, PBMC, in Homo sapiens, read-out: EC50 (± SD)

Chain of CYP2C9 (P11712 whole entry): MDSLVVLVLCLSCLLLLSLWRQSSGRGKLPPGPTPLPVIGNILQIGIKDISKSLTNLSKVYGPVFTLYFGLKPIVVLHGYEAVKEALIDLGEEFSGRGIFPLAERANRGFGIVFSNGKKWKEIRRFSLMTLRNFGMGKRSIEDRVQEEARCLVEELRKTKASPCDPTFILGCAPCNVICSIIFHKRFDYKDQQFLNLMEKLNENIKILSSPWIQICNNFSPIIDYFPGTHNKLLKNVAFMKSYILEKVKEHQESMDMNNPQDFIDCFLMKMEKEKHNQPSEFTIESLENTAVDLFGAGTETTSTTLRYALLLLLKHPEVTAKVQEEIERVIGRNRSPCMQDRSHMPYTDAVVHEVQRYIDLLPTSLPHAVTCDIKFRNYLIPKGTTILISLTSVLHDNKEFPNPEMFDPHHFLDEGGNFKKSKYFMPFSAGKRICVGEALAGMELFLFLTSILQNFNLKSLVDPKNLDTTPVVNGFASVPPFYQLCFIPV
Chain of UGT1A1 (P22309 26-533): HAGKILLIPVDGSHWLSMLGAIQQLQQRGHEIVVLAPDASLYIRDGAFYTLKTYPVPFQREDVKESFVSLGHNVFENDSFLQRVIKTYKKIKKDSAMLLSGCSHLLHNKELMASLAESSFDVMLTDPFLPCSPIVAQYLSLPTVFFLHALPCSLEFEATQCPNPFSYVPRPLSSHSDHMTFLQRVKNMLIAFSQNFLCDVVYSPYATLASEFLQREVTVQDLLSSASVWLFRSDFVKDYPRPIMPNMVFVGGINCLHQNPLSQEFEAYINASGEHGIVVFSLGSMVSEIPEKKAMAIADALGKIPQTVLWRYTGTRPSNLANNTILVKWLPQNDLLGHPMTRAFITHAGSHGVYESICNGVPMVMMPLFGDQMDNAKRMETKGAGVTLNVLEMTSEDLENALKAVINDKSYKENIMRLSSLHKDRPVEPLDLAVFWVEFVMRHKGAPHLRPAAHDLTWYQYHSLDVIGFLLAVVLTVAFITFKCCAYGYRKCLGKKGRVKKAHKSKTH
Chain of CYP3A4 (P08684 whole entry): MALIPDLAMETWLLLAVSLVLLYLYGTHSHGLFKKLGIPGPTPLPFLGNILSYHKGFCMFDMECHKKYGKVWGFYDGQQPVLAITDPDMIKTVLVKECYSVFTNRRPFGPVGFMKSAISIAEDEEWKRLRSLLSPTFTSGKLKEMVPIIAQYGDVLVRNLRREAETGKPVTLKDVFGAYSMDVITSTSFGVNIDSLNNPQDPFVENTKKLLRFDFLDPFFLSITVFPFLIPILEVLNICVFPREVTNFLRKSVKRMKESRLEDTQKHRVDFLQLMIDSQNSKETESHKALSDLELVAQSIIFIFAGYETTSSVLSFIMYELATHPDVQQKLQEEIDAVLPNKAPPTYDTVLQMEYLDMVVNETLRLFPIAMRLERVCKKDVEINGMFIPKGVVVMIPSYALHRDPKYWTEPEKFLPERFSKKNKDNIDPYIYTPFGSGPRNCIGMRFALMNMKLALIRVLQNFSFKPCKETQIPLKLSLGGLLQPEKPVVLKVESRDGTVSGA
Chain of CYP2C8 (P10632 whole entry): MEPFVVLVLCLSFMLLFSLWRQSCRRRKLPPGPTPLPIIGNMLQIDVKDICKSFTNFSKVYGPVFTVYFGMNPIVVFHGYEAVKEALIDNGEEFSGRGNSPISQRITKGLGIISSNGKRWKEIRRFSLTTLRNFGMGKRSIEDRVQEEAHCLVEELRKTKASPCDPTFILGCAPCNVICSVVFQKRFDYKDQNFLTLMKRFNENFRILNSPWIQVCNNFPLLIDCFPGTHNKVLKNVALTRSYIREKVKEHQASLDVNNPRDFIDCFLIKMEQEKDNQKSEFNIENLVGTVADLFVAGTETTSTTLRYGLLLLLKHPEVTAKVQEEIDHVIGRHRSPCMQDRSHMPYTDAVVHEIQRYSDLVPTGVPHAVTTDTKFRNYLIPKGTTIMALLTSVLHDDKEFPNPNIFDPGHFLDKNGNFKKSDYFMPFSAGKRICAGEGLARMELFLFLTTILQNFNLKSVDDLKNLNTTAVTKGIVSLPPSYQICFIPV
Chain of UGT1A4 (P22310 29-534): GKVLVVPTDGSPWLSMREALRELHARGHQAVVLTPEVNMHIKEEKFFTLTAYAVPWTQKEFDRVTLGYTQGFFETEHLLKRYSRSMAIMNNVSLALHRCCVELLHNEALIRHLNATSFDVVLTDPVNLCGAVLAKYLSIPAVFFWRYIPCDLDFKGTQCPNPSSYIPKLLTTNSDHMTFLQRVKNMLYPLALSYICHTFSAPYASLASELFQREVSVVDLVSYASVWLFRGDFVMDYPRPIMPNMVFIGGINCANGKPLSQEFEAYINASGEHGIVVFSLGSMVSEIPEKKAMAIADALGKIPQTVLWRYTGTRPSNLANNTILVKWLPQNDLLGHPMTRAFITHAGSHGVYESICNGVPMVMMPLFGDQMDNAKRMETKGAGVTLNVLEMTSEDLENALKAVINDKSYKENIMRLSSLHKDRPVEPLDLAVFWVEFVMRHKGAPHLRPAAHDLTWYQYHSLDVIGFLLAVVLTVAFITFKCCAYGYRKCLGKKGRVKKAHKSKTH
Chain of CYP2D6 (P10635 whole entry): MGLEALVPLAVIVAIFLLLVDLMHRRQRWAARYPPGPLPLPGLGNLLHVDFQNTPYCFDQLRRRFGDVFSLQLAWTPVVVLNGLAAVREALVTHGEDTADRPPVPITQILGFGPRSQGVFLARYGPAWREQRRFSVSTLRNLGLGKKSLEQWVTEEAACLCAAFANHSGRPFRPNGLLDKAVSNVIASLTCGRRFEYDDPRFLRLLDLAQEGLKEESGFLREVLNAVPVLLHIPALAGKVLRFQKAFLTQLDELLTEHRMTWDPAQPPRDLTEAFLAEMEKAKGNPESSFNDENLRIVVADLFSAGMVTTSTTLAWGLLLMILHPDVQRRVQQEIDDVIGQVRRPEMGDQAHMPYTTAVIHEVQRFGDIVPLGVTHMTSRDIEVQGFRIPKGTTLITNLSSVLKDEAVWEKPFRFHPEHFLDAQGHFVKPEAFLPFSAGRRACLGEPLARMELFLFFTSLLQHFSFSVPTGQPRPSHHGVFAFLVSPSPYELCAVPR
Chain of UGT1A3 (P35503 29-534): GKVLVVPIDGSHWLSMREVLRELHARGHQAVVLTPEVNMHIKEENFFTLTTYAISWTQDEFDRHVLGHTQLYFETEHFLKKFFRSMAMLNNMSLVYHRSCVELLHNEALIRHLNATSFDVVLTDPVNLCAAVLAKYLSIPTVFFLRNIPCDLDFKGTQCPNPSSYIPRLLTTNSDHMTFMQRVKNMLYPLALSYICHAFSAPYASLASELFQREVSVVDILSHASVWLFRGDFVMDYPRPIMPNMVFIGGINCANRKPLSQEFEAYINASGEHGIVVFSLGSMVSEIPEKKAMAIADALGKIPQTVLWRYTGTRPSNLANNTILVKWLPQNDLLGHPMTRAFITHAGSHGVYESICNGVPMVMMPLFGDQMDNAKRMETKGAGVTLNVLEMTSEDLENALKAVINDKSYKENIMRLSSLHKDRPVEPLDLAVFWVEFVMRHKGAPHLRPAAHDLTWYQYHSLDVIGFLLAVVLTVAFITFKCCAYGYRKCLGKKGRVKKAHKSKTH
Chain of CYP2C19 (P33261 whole entry): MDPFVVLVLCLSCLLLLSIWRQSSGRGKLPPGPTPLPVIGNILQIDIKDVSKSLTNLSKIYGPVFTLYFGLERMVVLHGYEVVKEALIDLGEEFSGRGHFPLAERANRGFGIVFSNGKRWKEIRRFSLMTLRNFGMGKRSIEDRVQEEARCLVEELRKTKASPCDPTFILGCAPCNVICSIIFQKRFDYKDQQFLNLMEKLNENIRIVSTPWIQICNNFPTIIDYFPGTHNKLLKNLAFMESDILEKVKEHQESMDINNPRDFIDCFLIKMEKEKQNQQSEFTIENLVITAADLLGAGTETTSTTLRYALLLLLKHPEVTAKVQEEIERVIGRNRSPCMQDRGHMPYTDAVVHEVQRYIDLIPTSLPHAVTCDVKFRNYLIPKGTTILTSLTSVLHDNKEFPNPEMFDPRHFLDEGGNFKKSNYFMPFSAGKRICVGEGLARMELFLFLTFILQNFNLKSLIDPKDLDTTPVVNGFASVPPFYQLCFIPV

SMILES: Cc1cn([C@H]2C[C@H](N=[N+]=[N-])[C@@H](CO)O2)c(=O)[nH]c1=O [AZT]
- EC50 fold change compared to wild-type virus [1]: 1.0
- EC50 fold change compared to wild-type virus [2]: 1.18
- EC50 fold change compared to wild-type virus [3]: 3.29
- EC50 fold change compared to wild-type virus [4]: 3.45
- EC50 fold change compared to wild-type virus [5]: 1.0

SMILES: O=C(C=C(O)c1cc(Cc2c(F)cccc2F)cn(Cc2ccccc2F)c1=O)C(=O)NN1CCCC1=O [Compound 1, 4-(5-(2,6-difluorobenzyl)-1-(2-fluorobenzyl)-2-oxo-1,2-dihydropyridin-3-yl)-4-hydroxy-2-oxo-N-(2-oxopyrrolidin-1-yl)but-3-enamide]
- pEC50 [6, 31]: 7.68
- Therapeutic Index (CC50/EC50) ([6]; PBMC, isolate 92RW016, subtype A): 4,625
- pEC50 [7, 31]: 8.16
- Therapeutic Index (CC50/EC50) ([7]; PBMC, isolate 91US004, subtype B): 13,962
- pEC50 [8, 31]: 7.53
- Therapeutic Index (CC50/EC50) ([8]; PBMC, isolate 98IN022, subtype C): 3,228
- pEC50 [9, 31]: 7.31
- Therapeutic Index (CC50/EC50) ([9]; PBMC, isolate 93UG067, subtype D): 1,984
- pEC50 [10, 31]: 7.28
- Therapeutic Index (CC50/EC50) ([10]; PBMC, isolate CMU08, subtype E): 1,836
- pEC50 [11, 31]: 7.74
- Therapeutic Index (CC50/EC50) ([11]; PBMC, isolate 93BR029, subtype F): 5,257
- pEC50 [12, 31]: 7.46
- Therapeutic Index (CC50/EC50) ([12]; PBMC, isolate G3, subtype G): 2,756
- pEC50 [13, 31]: 7.48
- Therapeutic Index (CC50/EC50) ([13]; PBMC, isolate CDC310342, CRF02-AG): 2,880
- pEC50 ([14]; Human immunodeficiency virus 2, PBMC, in Homo sapiens, read-out: EC50 (± SD)): 7.07
- Therapeutic Index (CC50/EC50) ([14]; PBMC, HIV-2 isolate CDC310319): 1,119
- Therapeutic Index (CC50/EC50) ([15]; SIV isolate MAC251): 5,037
- pEC50 ([15]; Simian immunodeficiency virus, in Homo sapiens, read-out: EC50 (± SD)): 7.72
- pEC50 [16]: 7.46
- CC50 [17]: 96200 nM
- EC50 fold change compared to wild-type virus [1]: 1.0
- EC50 fold change compared to wild-type virus [2]: 1.87
- EC50 fold change compared to wild-type virus [3]: 8.20
- EC50 fold change compared to wild-type virus [18]: 18.8
- EC50 fold change compared to wild-type virus [4]: 6.13
- EC50 fold change compared to wild-type virus [5]: 5.20
- stability in pooled human liver microsomes ([19]; 50 μM, 0.5 mg/mL protein, NADPH, 37 °C): relatively stable
- pIC50 [20]: < 3.70
- pIC50 [21]: < 3.70
- pIC50 [22]: < 3.70
- pIC50 [23]: < 3.70
- inhibition at 30 min, 200 μM ([23]; human, liver microsomes, pH 7.4, probe tolbutamide 500 μM): 15.5%
- pIC50 [24]: < 3.70
- activation of CYP isozymes [25]: not an activator
- Glucuronide (formed) [26]: None^a
- Glucuronide (formed) [27]: None^a
- Glucuronide (formed) [28]: None^a
- inhibition of UGT1A4 [29]: not an inhibitor
- activation of UGT isozymes [30]: no indication of the activation

SMILES: COc1cc2c(cc1Cc1cccc(Cl)c1F)c(=O)c(C(=O)O)cn2[C@H](CO)C(C)C [Elvitegravir, elvitegravir]
- EC50 fold change compared to wild-type virus [1]: 1.0
- EC50 fold change compared to wild-type virus [2]: 46.7
- EC50 fold change compared to wild-type virus [3]: 200
- EC50 fold change compared to wild-type virus [18]: 96.1
- EC50 fold change compared to wild-type virus [4]: 134
- EC50 fold change compared to wild-type virus [5]: 5.5

SMILES: C[C@]12CC[C@@H]3c4ccc(O)cc4CC[C@H]3[C@@H]1CC[C@@H]2O [Estradiol, reference compound]
- Glucuronide (formed) [26]: Glucuronides (two)
- Glucuronide (formed) [27]: Glucuronide

SMILES: Cc1cc(=O)oc2cc(O)ccc12 [Methylumbelliferone, 4-methylumbelliferone]
- Glucuronide (formed) [26]: Glucuronide

SMILES: CN1CCN(CCCN2c3ccccc3Sc3ccc(C(F)(F)F)cc32)CC1 [Trifluoperazine]
- Glucuronide (formed) ([26]; pHLM (Xenotech), HPLC): N-Glucuronide

SMILES: Cc1ncc2n1-c1ccc(Cl)cc1C(c1ccccc1F)=NC2 [midazolam]
- remaining at 1 h ([19]; human, microsomes, pH 7.4): 61.5%
- Km ([19]; human, pH 7.4): 2.52 µM
